Laboratory results taken from publication PMC6545551 (ACS Omega, 2019).
Where two headings read alike, the source gives them in different places.

Tests used:
ovine COX-1 = target: T1, ovine COX-1 (Ovis aries, UniProt P05979); assay: Inhibition of purified ovine COX-1; type: biochemical
T1 sequence (P05979 25-600): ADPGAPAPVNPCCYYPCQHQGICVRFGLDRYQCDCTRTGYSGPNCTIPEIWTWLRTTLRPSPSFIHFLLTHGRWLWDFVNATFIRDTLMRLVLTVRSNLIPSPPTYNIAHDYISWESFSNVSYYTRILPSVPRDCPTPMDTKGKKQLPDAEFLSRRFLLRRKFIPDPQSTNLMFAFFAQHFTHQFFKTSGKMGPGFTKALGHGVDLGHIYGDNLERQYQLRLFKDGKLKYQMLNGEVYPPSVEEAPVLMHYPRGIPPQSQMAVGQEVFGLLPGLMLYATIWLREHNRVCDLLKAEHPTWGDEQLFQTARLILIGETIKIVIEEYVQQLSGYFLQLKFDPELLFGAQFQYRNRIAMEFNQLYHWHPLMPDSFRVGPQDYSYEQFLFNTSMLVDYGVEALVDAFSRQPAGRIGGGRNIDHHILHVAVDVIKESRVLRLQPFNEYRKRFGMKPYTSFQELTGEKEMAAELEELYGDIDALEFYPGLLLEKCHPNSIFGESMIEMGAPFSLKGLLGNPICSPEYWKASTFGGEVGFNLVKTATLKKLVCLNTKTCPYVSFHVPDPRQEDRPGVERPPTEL

COX-1 in OVCAR3 cells = COX-1 in OVCAR3 cells (Homo sapiens, UniProt P23219); assay: Inhibition of COX-1 in intact OVCAR3 cells; type: cell-based
[1] = target: T2, COX-2 in 1483 HNSCC cells (Homo sapiens, UniProt P35354); assay: Inhibition of COX-2 in intact 1483 HNSCC cells; type: cell-based
T2 sequence (P35354 18-604): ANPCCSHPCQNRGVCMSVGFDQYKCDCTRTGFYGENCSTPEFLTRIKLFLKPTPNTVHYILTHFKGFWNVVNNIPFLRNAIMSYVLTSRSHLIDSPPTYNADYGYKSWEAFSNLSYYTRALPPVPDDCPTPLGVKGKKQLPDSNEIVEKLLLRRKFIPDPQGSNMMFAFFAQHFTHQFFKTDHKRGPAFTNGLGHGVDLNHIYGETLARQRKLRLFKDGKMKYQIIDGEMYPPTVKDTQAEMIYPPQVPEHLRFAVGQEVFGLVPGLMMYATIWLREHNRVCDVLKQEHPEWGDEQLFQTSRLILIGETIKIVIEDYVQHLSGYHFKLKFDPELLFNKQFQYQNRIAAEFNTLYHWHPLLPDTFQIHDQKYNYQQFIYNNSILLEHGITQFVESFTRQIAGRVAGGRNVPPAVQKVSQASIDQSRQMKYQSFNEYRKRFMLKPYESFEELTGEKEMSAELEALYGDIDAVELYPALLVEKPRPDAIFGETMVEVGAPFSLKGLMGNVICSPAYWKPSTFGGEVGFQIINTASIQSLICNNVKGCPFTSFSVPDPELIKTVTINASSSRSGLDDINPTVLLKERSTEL

[2] = Plasma protein binding, mouse plasma; type: in vitro ADME
Outline: (§1)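 Equilibrium dialysis in a high-throughput micro-equilibrium device, with test compound incubated in mouse, dog or human plasma at 37 °C. Samples were taken at 0 and 4.5 h and quantified by fast-gradient LC–MS/MS. Unbound fraction was calculated as buffer-side concentration divided by protein-side concentration. Recovery was the summed buffer and protein chamber concentrations relative to the 0 h concentration.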

[3] = Plasma protein binding, dog plasma; type: in vitro ADME
Outline: as §1

[4] = Plasma protein binding, human plasma; type: in vitro ADME
Outline: as §1

[5] = Plasma protein binding, free fraction across species; type: in vitro ADME; conditions: mouse, dog, human
Outline: as §1

[6] = In vivo plasma half-life of FDF in mice; conditions: male, CD-1, mouse, ip, 10 mg/kg
[7] = In vivo biodistribution and defluorination of unlabeled FDF in C57BL/6 mice; design: species or system mouse; conditions: 10 mg/kg i.p., 60 min
Outline: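 Male C57BL/6 mice (30 g, three per group) received unlabeled test compound at 10 mg/kg i.p. "at 10 min intervals." At 60 min, brain, lungs, heart, kidney, liver and muscle were taken, rinsed in cold PBS and frozen at −80 °C. Tissues were homogenized in acetonitrile, extracts dried and reconstituted in methanol/water. Quantitation was by C18 LC–MS/MS, SRM m/z 279 → 236, against a 1:1 methanol/water standard curve.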

mouse COX-2 = target: T3, mouse COX-2 (Mus musculus, UniProt Q05769); assay: Inhibition of purified COX-2; type: biochemical
T3 sequence (Q05769 18-604): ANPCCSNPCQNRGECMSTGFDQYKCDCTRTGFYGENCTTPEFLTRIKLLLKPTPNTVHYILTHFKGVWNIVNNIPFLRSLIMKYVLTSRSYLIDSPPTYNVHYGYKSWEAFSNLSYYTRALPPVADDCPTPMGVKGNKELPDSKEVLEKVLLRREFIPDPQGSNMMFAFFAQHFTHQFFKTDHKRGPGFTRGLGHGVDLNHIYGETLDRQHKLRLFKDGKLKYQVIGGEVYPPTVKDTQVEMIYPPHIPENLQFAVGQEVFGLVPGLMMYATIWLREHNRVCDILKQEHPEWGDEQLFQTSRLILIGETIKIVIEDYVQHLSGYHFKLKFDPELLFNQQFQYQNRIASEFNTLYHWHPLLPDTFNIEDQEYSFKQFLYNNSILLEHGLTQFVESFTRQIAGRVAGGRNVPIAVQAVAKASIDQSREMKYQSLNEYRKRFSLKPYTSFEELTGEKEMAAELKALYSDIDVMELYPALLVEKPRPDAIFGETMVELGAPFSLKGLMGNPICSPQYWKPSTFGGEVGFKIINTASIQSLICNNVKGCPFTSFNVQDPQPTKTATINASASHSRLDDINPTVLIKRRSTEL

Sequence of COX-1 in OVCAR3 cells (P23219 24-599): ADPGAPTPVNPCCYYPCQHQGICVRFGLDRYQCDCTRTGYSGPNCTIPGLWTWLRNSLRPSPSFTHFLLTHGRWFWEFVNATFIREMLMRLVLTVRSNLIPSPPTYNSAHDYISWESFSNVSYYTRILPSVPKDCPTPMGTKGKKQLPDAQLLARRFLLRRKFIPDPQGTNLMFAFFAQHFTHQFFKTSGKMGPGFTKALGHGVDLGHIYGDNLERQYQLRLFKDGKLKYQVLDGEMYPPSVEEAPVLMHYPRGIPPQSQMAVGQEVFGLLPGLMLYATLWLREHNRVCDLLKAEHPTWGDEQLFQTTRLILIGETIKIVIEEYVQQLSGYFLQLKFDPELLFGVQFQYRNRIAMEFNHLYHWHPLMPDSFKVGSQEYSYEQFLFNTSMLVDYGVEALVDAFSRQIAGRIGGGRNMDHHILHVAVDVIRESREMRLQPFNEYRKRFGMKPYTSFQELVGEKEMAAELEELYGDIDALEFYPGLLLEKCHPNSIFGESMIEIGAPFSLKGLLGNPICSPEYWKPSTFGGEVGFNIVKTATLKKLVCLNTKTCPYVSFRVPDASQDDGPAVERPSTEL

SMILES | IC50 (ovine COX-1) [nM] | IC50 (COX-1 in OVCAR3 cells) [nM] | IC50 [1] [nM] | further results
Cc1ccc(C2=C(c3ccc(F)cc3)C(=O)OC2(C)C)cc1 [Compound 4, 3-(4-Fluorophenyl)-5,5-dimethyl-4-(p-tolyl)furan-2(5H)-one] | 140 | 220 | > 5000 | fraction unbound at 4.5 h [2]: 0.025; fraction unbound at 4.5 h [3]: ~0.01; fraction unbound at 4.5 h [4]: ~0.01; fraction unbound at 4.5 h [5]: 0.0099 to 0.025; half-life [6]: 1.2 h; Defluorinated metabolite in other organs [7]: below the quantification limit; Uptake in the kidney (average) [7]: 8.87 nmol/g tissue; Uptake in the liver (overall average) [7]: 0.61 nmol/g tissue
CC1(C)OC(=O)C(c2ccc(F)cc2)=C1c1ccccc1 [Compound 3, 3-(4-Fluorophenyl)-5,5-dimethyl-4-phenylfuran-2(5H)-one] | 640 | 280 | > 5000 | 
COc1ccc([I+]c2ccc(C3=C(c4ccc(C)cc4)C(C)(C)OC3=O)cc2)cc1.Cc1ccc(S(=O)(=O)[O-])cc1 [Compound 7, (4-(5,5-Dimethyl-2-oxo-4-(p-tolyl)-2,5-dihydrofuran-3-yl)phenyl)(4-methoxyphenyl)iodonium Tosylate] | > 25000 | > 5000 | > 5000 | Inhibition of purified COX-1 (in words) (ovine COX-1): failed to inhibit; Inhibition of purified COX-2 (in words) (mouse COX-2): failed to inhibit; Inhibition of COX-1 in intact OVCAR3 cells (in words) (COX-1 in OVCAR3 cells): inactive; Inhibition of COX-2 in 1483 HNSCC cells (in words) [1]: inactive
CC1(C)OC(=O)C(c2ccccc2)=C1c1ccccc1 [Compound 1, 5,5-Dimethyl-3,4-diphenylfuran-2(5H)-one] | 360 | 120 | > 5000 | Inhibition of purified COX-2 (in words) (mouse COX-2; at concentrations up to 25 μM): no inhibition

Molecules with a lower IC50 (ovine COX-1), results first:

IC50 (ovine COX-1) [nM] | IC50 (COX-1 in OVCAR3 cells) [nM] | IC50 [1] [nM] | SMILES | further results
50 | 130 | > 5000 | Cc1ccc(C2=C(c3cccc(F)c3)C(=O)OC2(C)C)cc1 [Compound 5, 3-(3-Fluorophenyl)-5,5-dimethyl-4-(p-tolyl)furan-2(5H)-one] | 
40 | 800 | > 5000 | Cc1ccc(C2=C(c3ccc(I)cc3)C(=O)OC2(C)C)cc1 [Compound 6, 3-(4-Iodophenyl)-5,5-dimethyl-4-(p-tolyl)furan-2(5H)-one] | 
50 | 490 | > 5000 | Cc1ccc(C2=C(c3ccccc3)C(=O)OC2(C)C)cc1 [Compound 2, 5,5-Dimethyl-3-phenyl-4-(p-tolyl)furan-2(5H)-one] | 
